According to ChEMBL document CHEMBL1122807, “2-Substituted thiazolidine-4(R)-carboxylic acids as prodrugs of L-cysteine. Protection of mice against acetaminophen hepatotoxicity” (1984):

Tests used:
Mus musculus [1] = experiment: Compound was evaluated for its protective activity against acetaminophen (750 mg ([…]) /kg) toxicity, given intraperitoneally in mice and the number of animals with liver necrosis was determined after 2 hr; format: functional
Method in brief: (§1)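 Overnight-fasted (16 h) Swiss-Webster mice received acetaminophen 750 mg/kg ip, then test agent 2.45 mmol/kg ip 0.5 h later. Agents were made at 15 mg/mL in sterile 0.1 N NaHCO3 (one in sterile water), pH 6.5–7.5, and used within 1 h. Liver sections from the first 18 animals per agent were coded and graded 0 to 4+ blind. Results pooled from ≥3 replicate experiments.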

Mus musculus [2] = experiment: Compound was evaluated for its protective activity against acetaminophen (750 mg ([…]) /kg) toxicity, given intraperitoneally in mice and the number of animals with liver necrosis was determined
Mus musculus [3] = experiment: Compound was evaluated for its protective activity against acetaminophen (750 mg ([…]) /kg) toxicity, given intraperitoneally in mice and the number of animals with liver necrosis was determined after 0h; format: functional
Mus musculus [4] = experiment: Compound was evaluated for its protective activity against acetaminophen (750 mg ([…]) /kg) toxicity, given intraperitoneally in mice and the survival of the mice was determined at 48 h; 23/26; format: functional
Method in brief: (§2)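 Swiss-Webster mice were fasted overnight (16 h) before use. Test compound, made up as a 15 mg/mL solution in sterile 0.1 N NaHCO3 (pH 6.5–7.5) and used within 1 h of preparation, was given at 2.45 mmol/kg ip 0.5 h after acetaminophen ip. Survivors were counted at 48 h. Counts are cumulative over at least three replicate experiments run at different times.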

Mus musculus [5] = experiment: Compound was evaluated for its protective activity against acetaminophen (750 mg ([…]) /kg) toxicity, given intraperitoneally in mice and the number of animals with liver necrosis was determined after 3h; format: functional; method in brief: as §1
Mus musculus [6] = experiment: Compound was evaluated for its protective activity against acetaminophen (750 mg ([…]) /kg) toxicity, given intraperitoneally in mice and the survival of the mice was determined at 48 h; 0/18; format: functional; method in brief: as §2
Mus musculus [7] = experiment: Compound was evaluated for its protective activity against acetaminophen (750 mg ([…]) /kg), given intraperitoneally) in mice and the number of animals with liver necrosis was determined after 3h; format: functional; method in brief: as §1
Mus musculus [8] = experiment: Compound was evaluated for its protective activity against acetaminophen (750 mg ([…]) /kg) toxicity, given intraperitoneally in mice and the number of animals with liver necrosis was determined after 1 hr; format: functional
Mus musculus [9] = experiment: Compound was evaluated for its protective activity against acetaminophen (750 mg ([…]) /kg) toxicity, given intraperitoneally in mice and the survival of the mice was determined at 48 h; 13/24; format: functional; method in brief: as §2
Mus musculus [10] = experiment: Compound was evaluated for its protective activity against acetaminophen (750 mg ([…]) /kg) toxicity, given intraperitoneally in mice and the survival of the mice was determined at 48 h; 24/24; format: functional; method in brief: as §2
Mus musculus [11] = experiment: Compound was evaluated for its protective activity against acetaminophen (750 mg ([…]) /kg) toxicity, given intraperitoneally in mice and the survival of the mice was determined at 48 h; 19/24; format: functional; method in brief: as §2
Mus musculus [12] = experiment: Compound was evaluated for its protective activity against acetaminophen (750 mg ([…]) /kg) toxicity, given intraperitoneally in mice and the survival of the mice was determined at 48 h; 30/30; format: functional; method in brief: as §2
Mus musculus [13] = organism: Mus musculus; experiment: Compound was evaluated for the excretion of 14CO2 (carbon dioxide) in expired air of mice and the activity was determined as percent of dose excreted as 14CO2 at following time intervals - 8-12h; format: functional
Method in brief: (§3)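 Mice were dosed with thiazolidine carrying 14C at ring C-2 and the methyl carbon. Expired 14CO2 was trapped, and the trap was changed at 4, 8, 12, 16 and 24 h. Aliquots were counted by liquid scintillation against an aqueous Na2 14CO3 standard and expressed as percent of dose. The experiment was repeated in a second mouse (24 g, 2.57 mmol/kg).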

Mus musculus [14] = organism: Mus musculus; experiment: Compound was evaluated for the excretion of 14CO2 (carbon dioxide) in expired air of mice and the activity was determined as percent of dose excreted as 14CO2 at following time intervals - 4-8h; format: functional; method in brief: as §3
Mus musculus [15] = organism: Mus musculus; experiment: Compound was evaluated for the excretion of 14CO2 (carbon dioxide) in expired air of mice and the activity was determined as percent of dose excreted as 14CO2 at following time intervals - 16-24h; format: functional; method in brief: as §3
Mus musculus [16] = organism: Mus musculus; experiment: Compound was evaluated for the excretion of 14CO2 (carbon dioxide) in expired air of mice and the activity was determined as percent of dose excreted as 14CO2 at following time intervals - 0-4 hr; format: functional; method in brief: as §3
Mus musculus [17] = experiment: Compound was evaluated for its protective activity against acetaminophen (750 mg ([…]) /kg) toxicity, given intraperitoneally in mice and the survival of the mice was determined at 48 h; 28/30; format: functional
Mus musculus [18] = organism: Mus musculus; experiment: Compound was evaluated for the excretion of 14CO2 (carbon dioxide) in expired air of mice and the activity was determined as percent of dose excreted as 14CO2 at following time intervals - 12-16 h; format: functional; method in brief: as §3
Mus musculus [19] = experiment: Compound was evaluated for its protective activity against acetaminophen (750 mg ([…]) /kg) toxicity, given intraperitoneally in mice and the survival of the mice was determined at 48 h; 17/17; format: functional

Structure (SMILES)	No. of animals with liver necrosis (Mus musculus [1])	No. of animals with liver necrosis (Mus musculus [2])	No. of animals with liver necrosis (Mus musculus [3])	No. of animals with liver necrosis (Mus musculus [5])	No. of animals with liver necrosis (Mus musculus [8])	other results
O=C(O)[C@@H]1CSC(c2ccccc2)N1 (some centres undefined)	3	2	7	6		Survival (Mus musculus [4]): 23
CC1N[C@@H](C(=O)O)CS1 (some centres undefined)		17				Survival (Mus musculus [6]): 0; No. of animals with liver necrosis (Mus musculus [7]): 1
O=C(O)[C@@H]1CSC(c2ccncc2)N1 (some centres undefined)	1	6	2	5	4	Survival (Mus musculus [9]): 13
CCCCCC1N[C@H](C(=O)O)CS1 (some centres undefined)			16		2	Survival (Mus musculus [10]): 24
CCC1N[C@H](C(=O)O)CS1 (some centres undefined)	3	6	3	3	3	Survival (Mus musculus [11]): 19
CCCC1N[C@H](C(=O)O)CS1 (some centres undefined)	1	2	9		6	Survival (Mus musculus [12]): 30
CC1N[C@H](C(=O)O)CS1 (some centres undefined)		1	17			Of dose excreted (Mus musculus [13]): 4.3%; Of dose excreted (Mus musculus [14]): 7%; Of dose excreted (Mus musculus [15]): 3.7%; Of dose excreted (Mus musculus [16]): 61.9%; Survival (Mus musculus [17]): 28; Of dose excreted (Mus musculus [18]): 2.9%
CC(=O)N[C@@H](CS)C(=O)O [ACETYLCYSTEINE]			15		2	Survival (Mus musculus [19]): 17
